Active and inactive are the calls of the source. The rule behind the calls is not given here.

Experiment [1] has as its system RPMI-8226. Briefly: Upregulation of CXCL12 gene in human RPMI-8226 cells at 1 uM for 6 days by. The following applies: time 6.0 day. The class given is functional, cell-based. The essentials: (§1)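 Human myeloma lines RPMI-8226 and MM.1S exposed to 1 μM DOT1L inhibitor, or DMSO, for 6 days. Whole-genome expression profiled on gene expression microarray.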
Experiment [2] relates to MM1.S. Briefly: Upregulation of SMIM14 gene in human MM1.S cells at 1 uM for 6 days by. The class given is functional, cell-based. The following applies: time 6.0 day.
Experiment [3] has as its system RPMI-8226. As to the kind of experiment: Upregulation of RORC gene in human RPMI-8226 cells at 1 uM for 6 days by. The class given is functional, cell-based. The following applies: time 6.0 day.
Experiment [4] deals with RPMI-8226. Briefly: Upregulation of RGS1 gene in human RPMI-8226 cells at 1 uM for 6 days by. The experiment is classed as functional, cell-based. The following applies: time 6.0 day.
The subject of experiment [5] is RPMI-8226. Briefly: Upregulation of FBXO2 gene in human RPMI-8226 cells at 1 uM for 6 days by. The experiment is classed as functional, cell-based. The following applies: time 6.0 day. The essentials: as §1
The test system of experiment [6] is MM1.S. Briefly: Upregulation of MYO1F gene in human MM1.S cells at 1 uM for 6 days by. The experiment is classed as functional, cell-based. The following applies: time 6.0 day.
Experiment [7] has as its system MM1.S. Briefly: Upregulation of GLYATL1 gene in human MM1.S cells at 1 uM for 6 days by. The experiment is classed as functional, cell-based. The following applies: time 6.0 day. A digest of the protocol: as §1
Experiment [8] deals with MM1.S. As to the kind of experiment: Upregulation of ACOT11 gene in human MM1.S cells at 1 uM for 6 days by. The experiment is classed as functional, cell-based. The following applies: time 6.0 day.
Experiment [9] deals with RPMI-8226. As to the kind of experiment: Upregulation of SAP30L gene in human RPMI-8226 cells at 1 uM for 6 days by. The class given is functional, cell-based. The following applies: time 6.0 day.
For experiment [10], the system named is RPMI-8226. Briefly: Upregulation of XKR3 gene in human RPMI-8226 cells at 1 uM for 6 days by. The class given is functional, cell-based. The following applies: time 6.0 day.
The subject of experiment [11] is MM1.S. Briefly: Upregulation of PARP8 gene in human MM1.S cells at 1 uM for 6 days by. The experiment is classed as functional, cell-based. The following applies: time 6.0 day.
Experiment [12] has as its system RPMI-8226. As to the kind of experiment: Upregulation of ANTXR2 gene in human RPMI-8226 cells at 1 uM for 6 days by. The following applies: time 6.0 day. The class given is functional, cell-based.
Experiment [13] has as its system RPMI-8226. Briefly: Upregulation of PPP1R1C gene in human RPMI-8226 cells at 1 uM for 6 days by. The experiment is classed as functional, cell-based. The following applies: time 6.0 day.
Experiment [14] has as its system RPMI-8226. As to the kind of experiment: Upregulation of LY86 gene in human RPMI-8226 cells at 1 uM for 6 days by. The class given is functional, cell-based. The following applies: time 6.0 day.
For experiment [15], the system named is MM1.S. Briefly: Upregulation of SAP30L gene in human MM1.S cells at 1 uM for 6 days by. The experiment is classed as functional, cell-based. The following applies: time 6.0 day.
Experiment [16] concerns RPMI-8226. Briefly: Upregulation of FZD1 gene in human RPMI-8226 cells at 1 uM for 6 days by. The class given is functional, cell-based. The following applies: time 6.0 day. A digest of the protocol:
as §1

The subject of experiment [17] is RPMI-8226. As to the kind of experiment: Upregulation of POPDC2 gene in human RPMI-8226 cells at 1 uM for 6 days by. The class given is functional, cell-based. The following applies: time 6.0 day.
The test system of experiment [18] is MM1.S. As to the kind of experiment: Upregulation of RORC gene in human MM1.S cells at 1 uM for 6 days by. The class given is functional, cell-based. The following applies: time 6.0 day.
Experiment [19] concerns MM1.S. As to the kind of experiment: Downregulation of H3K79me2 level in human MM1.S cells at 1 uM for 3 days by ChIP-qPCR analysis. The experiment is classed as functional, cell-based. The following applies: time 3.0 day. The essentials:
(§2)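 ChIP-qPCR for H3K79me2 at IRF4-MYC signaling genes after 1 μM inhibitor or DMSO for 3 days. Signal normalized to input DNA. An intergenic region 28 kb upstream of KLF2 served as negative control. Mean of 3 replications ± SEM.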
(In general: Real-time PCR tracks product formation cycle by cycle.)

For experiment [20], the system named is MM1.S. As to the kind of experiment: Upregulation of HLA-DMB gene in human MM1.S cells at 1 uM for 6 days by. The experiment is classed as functional, cell-based. The following applies: time 6.0 day. A digest of the protocol:
as §1

Experiment [21] relates to RPMI-8226. Briefly: Upregulation of HLA-DRA gene in human RPMI-8226 cells at 1 uM for 6 days by. The class given is functional, cell-based. The following applies: time 6.0 day.
For experiment [22], the system named is RPMI-8226. Briefly: Upregulation of CTSH gene in human RPMI-8226 cells at 1 uM for 6 days by. The class given is functional, cell-based. The following applies: time 6.0 day. The essentials: as §1
Experiment [23] deals with RPMI-8226. As to the kind of experiment: Upregulation of S100A10 gene in human RPMI-8226 cells at 1 uM for 6 days by. The class given is functional, cell-based. The following applies: time 6.0 day.
Experiment [24] has as its system MM1.S. Briefly: Upregulation of CHRNA6 gene in human MM1.S cells at 1 uM for 6 days by. The experiment is classed as functional, cell-based. The following applies: time 6.0 day.
The subject of experiment [25] is MM1.S. Briefly: Upregulation of DOT1L in human MM1.S cells by qRT-PCR analysis. The experiment is classed as functional, cell-based. The essentials: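 Basal DOT1L transcript in untreated myeloma cell lines measured by qRT-PCR, normalized to ACTB; mean of 3 replicates with SEM.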
Experiment [26] concerns MM1.S. Briefly: Upregulation of HLA-DRB1 gene in human MM1.S cells at 1 uM for 6 days by. The experiment is classed as functional, cell-based. The following applies: time 6.0 day.
Experiment [27] concerns RPMI-8226. Briefly: Upregulation of IL1RAP gene in human RPMI-8226 cells at 1 uM for 6 days by. The class given is functional, cell-based. The following applies: time 6.0 day.
Experiment [28] deals with MM1.S. Briefly: Upregulation of NOG gene in human MM1.S cells at 1 uM for 6 days by. The experiment is classed as functional, cell-based. The following applies: time 6.0 day.
For experiment [29], the system named is RPMI-8226. As to the kind of experiment: Upregulation of MME gene in human RPMI-8226 cells at 1 uM for 6 days by. The experiment is classed as functional, cell-based. The following applies: time 6.0 day.
In experiment [30] the test system is MM1.S. As to the kind of experiment: Upregulation of IFITM3 gene in human MM1.S cells at 1 uM for 6 days by. The following applies: time 6.0 day. The experiment is classed as functional, cell-based.
Experiment [31] concerns RPMI-8226. Briefly: Upregulation of CCL2 gene in human RPMI-8226 cells at 1 uM for 6 days by. The class given is functional, cell-based. The following applies: time 6.0 day.
Experiment [32] has as its system RPMI-8226. As to the kind of experiment: Upregulation of MMP9 gene in human RPMI-8226 cells at 1 uM for 6 days by. The experiment is classed as functional, cell-based. The following applies: time 6.0 day.
Experiment [33] relates to RPMI-8226. As to the kind of experiment: Upregulation of TP53TG3 gene in human RPMI-8226 cells at 1 uM for 6 days by. The class given is functional, cell-based. The following applies: time 6.0 day.
The test system of experiment [34] is RPMI-8226. Briefly: Upregulation of RAPGEF2 gene in human RPMI-8226 cells at 1 uM for 6 days by. The experiment is classed as functional, cell-based. The following applies: time 6.0 day.
For experiment [35], the system named is MM1.S. Briefly: Upregulation of GRHL3 gene in human MM1.S cells at 1 uM for 6 days by. The following applies: time 6.0 day. The experiment is classed as functional, cell-based. A digest of the protocol:
as §1

For experiment [36], the system named is RPMI-8226. Briefly: Upregulation of LAMB3 gene in human RPMI-8226 cells at 1 uM for 6 days by. The experiment is classed as functional, cell-based. The following applies: time 6.0 day.
In experiment [37] the test system is MM1.S. As to the kind of experiment: Upregulation of BHLHE22 gene in human MM1.S cells at 1 uM for 6 days by. The class given is functional, cell-based. The following applies: time 6.0 day.
In experiment [38] the test system is RPMI-8226. Briefly: Upregulation of NXF3 gene in human RPMI-8226 cells at 1 uM for 6 days by. The class given is functional, cell-based. The following applies: time 6.0 day.
Experiment [39] deals with MM1.S. Briefly: Induction of apoptosis in human MM1.S cells assessed as early apoptotic cells at 1 uM for 3 days by annexin-V based propidium iodide staining based flow cytometric analysis (reference value: 5.51%). The class given is functional. The following applies: time 3 day. Background: In flow cytometry, cells or beads pass a laser one at a time.
The subject of experiment [40] is RPMI-8226. As to the kind of experiment: Upregulation of IFN in human RPMI-8226 cells assessed as increase in ISG15 gene at 1 uM for 6 days by qRT-PCR analysis. The class given is functional, cell-based. The following applies: time 6.0 day.
The subject of experiment [41] is MM1.S. As to the kind of experiment: Upregulation of IFN in human MM1.S cells assessed as increase in IFIT1 gene at 1 uM for 6 days by qRT-PCR analysis. The class given is functional, cell-based. The following applies: time 6.0 day.
The subject of experiment [42] is RPMI-8226. Briefly: Induction of apoptosis in human RPMI-8226 cells assessed as early apoptotic cells at 1 uM for 3 days by annexin-V based propidium iodide staining based flow cytometric analysis (reference value: 3.02%). The experiment is classed as functional. The following applies: time 3 day.
Experiment [43] concerns MM1.S. Briefly: Induction of apoptosis in human MM1.S cells assessed as late apoptotic cells at 1 uM for 6 days by annexin-V based propidium iodide staining based flow cytometric analysis (reference value: 13.4%). The following applies: time 6 day. The experiment is classed as functional.
In experiment [44] the test system is MM1.S. Briefly: Effect on human MM1.S cells assessed as change in KLF2 mRNA level at 1 uM for 3 days by ChIP-qPCR analysis. The experiment is classed as functional, cell-based. The following applies: time 3.0 day. A digest of the protocol: as §2
Experiment [45] deals with MM1.S. As to the kind of experiment: Upregulation of IFN in human MM1.S cells assessed as increase in ISG15 gene at 1 uM for 6 days by qRT-PCR analysis. The experiment is classed as functional, cell-based. The following applies: time 6.0 day.
For experiment [46], the system named is RPMI-8226. Briefly: Induction of apoptosis in human RPMI-8226 cells assessed as early apoptotic cells at 1 uM for 6 days by annexin-V based propidium iodide staining based flow cytometric analysis (reference value: 8.16%). The experiment is classed as functional. The following applies: time 6 day.

Take `CC(C)N(CCCNC(=O)Nc1ccc(C(C)(C)C)cc1)C[C@H]1O[C@@H](n2cc(Br)c3c(N)ncnc32)[C@H](O)[C@@H]1O`: the outcome in experiment [1], in [2], in [3], in experiment [4], in experiment [5] and in experiment [6] was Active. In addition, the result in [7], in experiment [8], in [9], in experiment [10], in [11] and in experiment [12] was Active. The outcome in experiment [13], in experiment [14], in [15], in [16], in [17] and in experiment [18] was Active. Besides, the outcome in experiment [19], in [20], in [21], in experiment [22], in experiment [23] and in experiment [24] was Active. The outcome in experiment [25], in experiment [26], in experiment [27], in experiment [28], in experiment [29] and in experiment [30] was Active. The result in experiment [31], in [32], in [33], in experiment [34], in experiment [35] and in experiment [36] was Active. In addition, the result in experiment [37] and in experiment [38] was Active.

Take `CC(C)N(C[C@H]1O[C@@H](n2cnc3c(N)ncnc32)[C@H](O)[C@@H]1O)[C@H]1C[C@@H](CCc2nc3cc(C(C)(C)C)ccc3[nH]2)C1` [PINOMETOSTAT]: the Activity in experiment [39] turned out to be 3.11%; in experiment [42], 7.39%; in experiment [43] it was 27.8%; in experiment [46], 15%. Besides, the outcome in experiment [40], in experiment [41], in experiment [44] and in [45] was Active.

Values taken from ChEMBL document CHEMBL5712901, “DOT1L inhibition blocks multiple myeloma cell proliferation by suppressing IRF4-MYC signaling” (2019).
